Values after ≈ are worked out from the molar mass of the structure shown.
Experiments:
[1] = test system: Staphylococcus aureus; assay: (§1) Antibacterial activity against intracellular methicillin resistant Staphylococcus aureus USA400 infected in mouse J774 cells assessed as reduction in intracellular bacterial cells at 2 times MIC concentration incubated for 24 hrs followed by re-plating on TSA plate for 18 to 22 hrs by serial dilution method relative to control; type: functional
Outline: (§2)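 J774 murine macrophages in DMEM + 10% FBS, 37 °C, 5% CO2, infected with MRSA USA400 at MOI ~10:1 for 1 h. Washed with gentamicin 100 µg/mL to kill extracellular bacteria. […] Cells lysed with 0.1% Triton-X, serially diluted in PBS, plated on TSA for 18-22 h, CFU counted. One-way ANOVA with Dunnett's test.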

[2] = test system: Staphylococcus aureus; assay: Antibacterial activity against methicilline-sensitive Staphylococcus aureus NRS-107 after 18 to 20 hrs by CLSI-based broth microdilution assay; type: functional
Outline: (§3)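 Broth microdilution per CLSI. Strains grown aerobically overnight on tryptone soy agar at 37 °C, adjusted to 0.5 McFarland, then diluted in cation-adjusted Mueller-Hinton broth to about 5 × 10^5 CFU/mL. Compounds (10 mg/mL DMSO stocks) serially diluted. Incubated aerobically at 37 °C for 18-20 h. MIC is the lowest concentration with no visible growth.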

[3] = test system: Enterococcus faecalis; assay: Antibacterial activity against vancomycin-resistant Enterococcus faecalis ATCC 51299 after 18 to 20 hrs by CLSI-based broth microdilution assay; type: functional; outline: as §3
[4] = test system: HaCaT; assay: Cytotoxicity against human HaCaT cells up to 64 ug/ml after 2 hrs by MTS assay; type: cell-based
[5] = Tmax in Sprague-Dawley rat at 50 mg/kg, po administered via gavage measured over 12 hrs by LC-MS/MS analysis; type: ADME, organism-based; details: in vivo
Outline: (§4)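 Three male naïve Sprague-Dawley rats received a single oral gavage dose of 50 mg/kg in 2% ethanol/48% PEG 400/50% water. Blood was collected into EDTA-K2 tubes over 12 h after dosing. Plasma was protein-precipitated with acetonitrile and compound concentration quantified by LC/MS/MS.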

[6] = Cmax in Sprague-Dawley rat at 50 mg/kg, po administered via gavage measured after 90 mins by LC-MS/MS analysis; type: ADME, organism-based; parameters: dose 50 mg/kg, route oral; details: in vivo; outline: as §4
[7] = Volume of drug distribution in Sprague-Dawley rat at 50 mg/kg, po administered via gavage measured over 12 hrs by LC-MS/MS analysis; type: ADME, organism-based; details: in vivo; outline: as §4
[8] = Half life in Sprague-Dawley rat at 50 mg/kg, po administered via gavage measured over 12 hrs by LC-MS/MS analysis; type: ADME, organism-based; details: in vivo; outline: as §4
[9] = test system: Staphylococcus aureus; assay: Antibacterial activity against methicilline-resistant Staphylococcus aureus NRS386 USA700 after 18 to 20 hrs by CLSI-based broth microdilution assay; type: functional; outline: as §3
[10] = test system: Streptococcus pneumoniae; assay: Bactericidal activity against cephalosporin-resistant Streptococcus pneumoniae ATCC 51916 incubated for 18 to 20 hrs followed by replating on tryptic soy agar plate and further incubated for 18 to 24 hrs by CLSI-based broth microdilution assay; type: functional
Outline: (§5)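 MBC: after the broth microdilution MIC (CAMHB, ~5 × 10^5 CFU/mL, 37 °C, 18-20 h), 4 µL from wells without growth plated onto tryptic soy agar. Plates incubated 37 °C for 18-20 h. MBC is the lowest concentration giving 99.9% reduction in growth.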

[11] = test system: Staphylococcus aureus; assay: Bactericidal activity against methicilline-resistant Staphylococcus aureus NRS-119 incubated for 18 to 20 hrs followed by replating on tryptic soy agar plate and further incubated for 18 to 24 hrs by CLSI-based broth microdilution assay; type: functional; outline: as §5
[12] = test system: Pseudomonas aeruginosa; assay: Bactericidal activity against Pseudomonas aeruginosa ATCC 27853; type: functional
[13] = test system: Staphylococcus aureus; assay: Antibacterial activity against vancomycin-resistant Staphylococcus aureus 12 after 18 to 20 hrs by CLSI-based broth microdilution assay; type: functional; outline: as §3
[14] = test system: Staphylococcus aureus; assay: Bactericidal activity against methicilline-resistant Staphylococcus aureus NRS385 USA500 incubated for 18 to 20 hrs followed by replating on tryptic soy agar plate and further incubated for 18 to 24 hrs by CLSI-based broth microdilution assay; type: functional; outline: as §5
[15] = test system: Staphylococcus epidermidis; assay: Bactericidal activity against methicillin-resistant Staphylococcus epidermidis NRS101 incubated for 18 to 20 hrs followed by replating on tryptic soy agar plate and further incubated for 18 to 24 hrs by CLSI-based broth microdilution assay; type: functional
[16] = Clearance in Sprague-Dawley rat at 50 mg/kg, po administered via gavage after 12 hrs by LC-MS/MS analysis; type: ADME, organism-based; details: in vivo; outline: as §4
[17] = test system: Staphylococcus aureus; assay: Bactericidal activity against methicilline-resistant Staphylococcus aureus NRS123 USA400 incubated for 18 to 20 hrs followed by replating on tryptic soy agar plate and further incubated for 18 to 24 hrs by CLSI-based broth microdilution assay; type: functional; outline: as §5
[18] = test system: Caco-2; assay: Cytotoxicity against human Caco2 cells up to 64 ug/ml after 2 hrs by MTS assay; type: cell-based; details: caco-2, 2 h
[19] = test system: Staphylococcus aureus; assay: as §1, with “assessed as log10 reduction in” for “assessed as reduction in”, “dilution method” for “dilution method relative to control”; type: functional; outline: as §2
[20] = test system: J774; assay: Cytotoxicity against mouse J774 cells after 24 hrs by MTS assay; type: cell-based; details: j774, 24 h
Outline: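 J774 murine macrophages were incubated with compound for 24 h, then given MTS reagent for 4 h. Absorbance was read at OD490.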

[21] = test system: Staphylococcus aureus; assay: Antibacterial activity against methicilline-sensitive Staphylococcus aureus ATCC 6538 after 18 to 20 hrs by CLSI-based broth microdilution assay; type: functional; outline: as §3
[22] = test system: Escherichia coli; assay: Antibacterial activity against TolC-deficient Escherichia coli JW55031; type: functional
[23] = test system: Enterococcus faecalis; assay: Bactericidal activity against vancomycin-resistant Enterococcus faecalis ATCC 51299 incubated for 18 to 20 hrs followed by replating on tryptic soy agar plate and further incubated for 18 to 24 hrs by CLSI-based broth microdilution assay; type: functional; outline: as §5
[24] = test system: Staphylococcus aureus; assay: Bactericidal activity against Staphylococcus aureus ATCC BAA42 incubated for 18 to 20 hrs followed by replating on tryptic soy agar plate and further incubated for 18 to 24 hrs by CLSI-based broth microdilution assay; type: functional; outline: as §5
[25] = test system: Caco-2; assay: Cytotoxicity against human Caco2 cells up to 32 ug/ml after 2 hrs by MTS assay; type: cell-based; details: caco-2, 2 h
[26] = test system: HaCaT; assay: Cytotoxicity against human HaCaT cells up to 32 ug/ml after 2 hrs by MTS assay; type: cell-based

| SMILES | MIC [2] [µg/mL] | MIC [3] [µg/mL] | MIC [9] [µg/mL] | MBC [10] [µg/mL] | MBC [11] [µg/mL] | MBC [12] [µg/mL] | MIC [13] [µg/mL] | MBC [14] [µg/mL] | MBC [15] [µg/mL] | MBC [17] [µg/mL] | MIC [21] [µg/mL] | MIC [22] [µg/mL] | MBC [23] [µg/mL] | MBC [24] [µg/mL] | other results |
| --- | --- | --- | --- | --- | --- | --- | --- | --- | --- | --- | --- | --- | --- | --- | --- |
| C/C(=N\NC(=N)N)c1sc(-c2ccc(N3CCCCC3)cc2)nc1C | 4 (≈ 11.2 µM) | 16 (≈ 44.9 µM) | 4 (≈ 11.2 µM) | 16 (≈ 44.9 µM) | 16 (≈ 44.9 µM) | > 64 | 4 (≈ 11.2 µM) | 32 (≈ 89.8 µM) | 8 (≈ 22.4 µM) | 16 (≈ 44.9 µM) | 4 (≈ 11.2 µM) | 32 (≈ 89.8 µM) | 64 (≈ 180 µM) | 16 (≈ 44.9 µM) | inhibition (INH) [1]: 93.2%; Activity [4]: Non-Toxic; Tmax [5]: 1.3 h; Cmax [6]: 9700 to 10000 ng/mL; Vd [7]: 4.42 L; half-life [8]: 4 h; CL/F [16]: 12.7 mL/min; Activity [18]: Non-Toxic; Activity [19]: 1.18 log10CFU/ml; Activity [20]: Non-Toxic |
| C/C(=N\NC(=N)N)c1sc(-c2ccc(N3CCCC(C)C3)cc2)nc1C (stereo not given) | 8 (≈ 21.6 µM) | 8 (≈ 21.6 µM) | 8 (≈ 21.6 µM) | 16 (≈ 43.2 µM) | 16 (≈ 43.2 µM) | > 64 | 8 (≈ 21.6 µM) | 16 (≈ 43.2 µM) | 8 (≈ 21.6 µM) | 16 (≈ 43.2 µM) | 8 (≈ 21.6 µM) | 8 (≈ 21.6 µM) | 32 (≈ 86.4 µM) | 16 (≈ 43.2 µM) | Activity [25]: Non-Toxic; Activity [26]: Non-Toxic |

Reference: ChEMBL document CHEMBL4406834, “Phenylthiazoles with nitrogenous side chain: An approach to overcome molecular obesity” (Eur J Med Chem, 2019)
